# Test results published in ChEMBL document CHEMBL1138633, “Synthesis and CYP24 inhibitory activity of 2-substituted-3,4-dihydro-2H-naphthalen-1-one (tetralone) derivatives” (Bioorg Med Chem Lett, 2004).
# Biological target: T1, 1,25-dihydroxyvitamin D(3) 24-hydroxylase, mitochondrial (Rattus norvegicus, UniProt Q09128)
# T1 sequence (Q09128 whole entry): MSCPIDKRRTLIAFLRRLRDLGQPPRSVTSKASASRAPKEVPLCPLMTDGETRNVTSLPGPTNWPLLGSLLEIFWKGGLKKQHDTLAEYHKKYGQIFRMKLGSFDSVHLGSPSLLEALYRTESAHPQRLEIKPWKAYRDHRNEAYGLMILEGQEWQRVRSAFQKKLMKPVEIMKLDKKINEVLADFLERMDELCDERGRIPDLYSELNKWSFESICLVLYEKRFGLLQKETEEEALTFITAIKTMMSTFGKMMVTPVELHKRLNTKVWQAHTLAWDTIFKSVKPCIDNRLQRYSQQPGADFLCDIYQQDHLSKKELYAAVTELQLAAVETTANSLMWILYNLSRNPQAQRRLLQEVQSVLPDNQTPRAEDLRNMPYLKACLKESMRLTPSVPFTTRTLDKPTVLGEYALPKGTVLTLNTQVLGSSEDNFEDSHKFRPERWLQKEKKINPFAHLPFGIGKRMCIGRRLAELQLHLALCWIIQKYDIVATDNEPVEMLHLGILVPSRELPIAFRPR
# Experiment: Inhibitory activity against 25-hydroxyvitamin D3 24-hydroxylase of rat kidney mitochondria
# Method in brief: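 Substrate was [26,27-methyl-3H]-25-hydroxyvitamin D3, taken from a stock of labelled plus unlabelled 25 µM 25(OH)D3 holding 5 µCi/mL. It was incubated with NADPH and inhibitor at varying concentrations (in acetonitrile) in phosphate buffer pH 7.4, shaking at 37 °C for 30 min. Metabolites were extracted with ethyl acetate and analysed by HPLC with online radioactivity detection, quantified by peak area. Results are % inhibition relative to an acetonitrile control.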
row,IC50 [µM],SMILES
1,4.5,COc1ccc2c(c1)CCC(Cc1cc(C(F)(F)F)ccc1C(F)(F)F)C2=O (stereo not drawn)
2,> 100,COc1ccc2c(c1)CC/C(=C\c1cccc(N(C)C)c1)C2=O
3,> 100,CN(C)c1ccc(/C=C2\CCc3cc(O)ccc3C2=O)cc1
4,8.9,O=C1c2ccc(O)cc2CCC1Cc1ccc(O)cc1 (stereo not drawn)
5,> 20,COc1ccc2c(c1)CC/C(=C\c1ccccc1C)C2=O
6,> 20,O=C1c2ccc(O)cc2CCC1Cc1ccc(-c2ccccc2)cc1 (stereo not drawn)
7,3.5,COc1ccc2c(c1)CCC(Cc1ccc(O)cc1)C2=O (stereo not drawn)
8,2.1,O=C1c2ccc(O)cc2CCC1Cc1ccccc1-c1ccccc1 (stereo not drawn)
9,> 100,COc1ccc2c(c1)CC/C(=C\c1cc(C(F)(F)F)ccc1C(F)(F)F)C2=O
10,0.9,COc1ccc2c(c1)CCC(Cc1ccccc1C)C2=O (stereo not drawn)
11,> 100,O=C1/C(=C/c2ccc(-c3ccccc3)cc2)CCc2cc(O)ccc21
12,> 100,O=C1/C(=C/c2ccccc2-c2ccccc2)CCc2cc(O)ccc21
13,100,COc1ccc2c(c1)CC/C(=C\c1ccccc1Br)C2=O
14,2.6,COc1ccc2c(c1)CCC(Cc1ccc(O)cc1)C2 (stereo not drawn)
15,> 20,O=C1/C(=C/c2ccc(O)cc2)CCc2cc(O)ccc21
16,18,CN(C)c1ccc(CC2CCc3cc(O)ccc3C2=O)cc1 (stereo not drawn)
17,> 20,COc1ccc2c(c1)CC/C(=C\c1ccc(O)cc1)C2=O

row,SMILES,IC50 [µM]
1,CC(=O)N1CCN(c2ccc(OC[C@H]3CO[C@](Cn4ccnc4)(c4ccc(Cl)cc4Cl)O3)cc2)CC1 [KETOCONAZOLE],20
